{"source": "PubChem BioAssay AID2152", "about": "(The Scripps Research Institute Molecular Screening Center, 2009)", "note": "The campaign covered roughly 2,300 compounds. About 25 (1%) were called active.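 The calls were made as follows: active = mean inhibition over three replicate wells above the hit threshold derived in the earlier primary screen (cut at about 45% in these data); inactive = the rest.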 The entries come from a sample that favours actives as a whole."}
{"tested_on": "Hepatitis C virus core protein (core106 dimerization)", "assay": "blockers of core106 self-association – biochemical, TR-FRET, triplicate, confirmation (AID 2152);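 also: 0% = DMSO wells and 100% = unlabelled core106 competitor control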", "settings": "TR-FRET GST-/Flag-core106 dimerization, HTRF; at 5 µM; stronger effect = higher value", "in_short": "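Material: GST- and Flag-tagged HCV core106 peptides, dimerization via antibody TR-FRET. Medium: HEPES/KF buffer, pH 7.45. Doses: one 5 µM dose, 0.5% DMSO. Times: 4 h incubation, 22.5 °C. Detection: TR-FRET, excitation 340 nm, emission 671 and 617 nm. Measure: percent inhibition from emission ratio. Controls: unlabelled core106 and DMSO wells.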"}
{"smiles": "CCOc1cccc(N2C(=O)/C(=C/c3ccco3)C(=O)NC2=S)c1", "inhibition": "10.6% (inactive)"}
{"smiles": "COC(=O)[C@@H]1[C@@H](C(=O)OC)C2(c3ccccc3-c3ccccc32)N(c2ccc(Cl)cc2)N1C#N", "inhibition": "8.69% (inactive)"}
{"smiles": "O=C1NC(=O)N(Cc2ccc(F)cc2)C(=O)/C1=C\\c1ccc(N2CCCC2)cc1", "inhibition": "4.49% (inactive)"}
{"smiles": "Cc1ccccc1N1C(=O)/C(=C/c2ccco2)C(=O)NC1=S", "inhibition": "66.3% (active)"}
{"smiles": "Cc1ccc(N2C(=O)/C(=C/c3ccc(CN(CCC#N)S(C)(=O)=O)o3)C(=O)NC2=S)cc1C", "inhibition": "-8.42% (inactive)"}
{"smiles": "Cn1cccc1/C=C1/C(=O)NC(=S)N(Cc2ccc(F)cc2)C1=O", "inhibition": "64.5% (active)"}
{"smiles": "COc1ccccc1C(=O)Nc1ccc2c(c1)CC1(C(=O)N(C)C(=O)N(C)C1=O)C1CCCN21", "note": "(stereo not given)", "inhibition": "7.78% (inactive)"}
{"smiles": "Cc1ccccc1-n1c(CNc2ccccc2)nc2ccccc2c1=O", "inhibition": "-1.12% (inactive)"}
{"smiles": "CCN1C(=O)/C(=C/c2ccc3c(c2)CCN3CCCCl)C(=O)NC1=S", "inhibition": "15.4% (inactive)"}
{"smiles": "CN1C(=O)/C(=C/c2cccn2-c2ccc3ccccc3c2)C(=O)NC1=S", "inhibition": "9.68% (inactive)"}
